Measurements as given in ChEMBL document CHEMBL1268850, “Search for antifungal compounds from the wood of durable tropical trees” (2010).
Converted amounts (≈) assume the structure as drawn.

Key:
[1] = system: Nannizzia gypsea; assay: Antifungal activity against Microsporum gypseum LMGO 10 after 5 days microdilution technique; type: functional; details: LMGO 10, 120 h
Procedure, shortened: (§1)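 Dermatophytes were maintained on potato dextrose agar and subcultured 5 days at 28 °C before testing. Microdilution followed CLSI M38-A, with extracts at 500 to 0.98 µg/mL and pure compounds at 256 to 0.5 µg/mL. Fluconazole and itraconazole were the references. Plates were incubated at 32 °C and read after 5 days. MIC is the lowest concentration preventing visible growth, in triplicate.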

[2] = system: Nannizzia gypsea; assay: Antifungal activity against Microsporum gypseum LMGO 533 after 5 days microdilution technique; type: functional; details: LMGO 533, 120 h; procedure, shortened: as §1
[3] = system: Microsporum canis; assay: Antifungal activity against Microsporum canis LMGO 22 after 5 days microdilution technique; type: functional; details: LMGO 22, 120 h; procedure, shortened: as §1
[4] = system: Microsporum canis; assay: Antifungal activity against Microsporum canis LMGO 02 after 5 days microdilution technique; type: functional; details: LMGO 02, 120 h; procedure, shortened: as §1
[5] = system: Trichophyton rubrum; assay: Antifungal activity against Trichophyton rubrum LMGO 4218 after 5 days microdilution technique; type: functional; details: LMGO 4218, 120 h; procedure, shortened: as §1
[6] = system: Trichophyton rubrum; assay: Antifungal activity against Trichophyton rubrum LMGO 06 after 5 days microdilution technique; type: functional; details: LMGO 06, 120 h; procedure, shortened: as §1
[7] = system: Trichophyton rubrum; assay: Antifungal activity against Trichophyton rubrum LMGO 08 after 5 days microdilution technique; type: functional; details: LMGO 08, 120 h; procedure, shortened: as §1
[8] = system: Trichophyton mentagrophytes; assay: Antifungal activity against Trichophyton mentagrophytes LMGO 1931 after 5 days microdilution technique; type: functional; details: LMGO 1931, 120 h; procedure, shortened: as §1
[9] = system: Candida albicans; assay: Antifungal activity against Candida albicans ATCC 10231 after 5 days microdilution technique; type: functional; details: ATCC 10231, 120 h
Procedure, shortened: (§2)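 Yeasts were kept on potato dextrose agar and subcultured 2 days at 28 °C before testing. Broth microdilution followed CLSI M27-A2. Crude extracts were tested at 500 to 0.98 µg/mL and pure compounds at 256 to 0.5 µg/mL. Fluconazole (64 to 0.125 µg/mL) and itraconazole (16 to 0.031 µg/mL) served as references. Plates were incubated at 32 °C. MIC is the lowest concentration with no visible growth, in triplicate.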

[10] = system: Candida albicans; assay: Antifungal activity against Candida albicans LMGO 102 after 5 days microdilution technique; type: functional; details: LMGO 102, 120 h; procedure, shortened: as §2
[11] = system: Candida parapsilosis; assay: Antifungal activity against Candida parapsilosis ATCC 22019 after 5 days microdilution technique; type: functional; details: Lodderomyces parapsilosis, ATCC 22019, 120 h; procedure, shortened: as §2
[12] = system: Nakaseomyces glabratus; assay: Antifungal activity against Candida glabrata LMGO 44 after 5 days microdilution technique; type: functional; details: LMGO 44, 120 h; procedure, shortened: as §2
[13] = system: Pichia kudriavzevii; assay: Antifungal activity against Candida krusei LMGO 174 after 5 days microdilution technique; type: functional; details: LMGO 174, 120 h; procedure, shortened: as §2
[14] = system: Cryptococcus gattii species complex; assay: Antifungal activity against Cryptococcus gattii LMGO L1 after 5 days microdilution technique; type: functional, Cryptococcus bacillisporus; details: LMGO L1, 120 h; procedure, shortened: as §2
[15] = system: Trichophyton mentagrophytes; assay: Antifungal activity against Trichophyton mentagrophytes LMGO 09 after 5 days microdilution technique; type: functional; details: LMGO 09, 120 h; procedure, shortened: as §1
[16] = system: Candida parapsilosis; assay: Antifungal activity against Candida parapsilosis LMGO 05 after 2 days microdilution technique; details: Lodderomyces parapsilosis, LMGO 05, 48 h
[17] = system: Pichia kudriavzevii; assay: Antifungal activity against Candida krusei LMGO 174 after 2 days microdilution technique; details: LMGO 174, 48 h
[18] = system: Nakaseomyces glabratus; assay: Antifungal activity against Candida glabrata LMGO 44 after 2 days microdilution technique; details: LMGO 44, 48 h
[19] = system: Candida albicans; assay: Antifungal activity against Candida albicans LMGO 102 after 2 days microdilution technique; details: LMGO 102, 48 h
[20] = system: Candida albicans; assay: Antifungal activity against Candida albicans ATCC 10231 after 2 days microdilution technique; details: ATCC 10231, 48 h
[21] = system: Cryptococcus gattii species complex; assay: Antifungal activity against Cryptococcus gattii LMGO L1 after 2 days microdilution technique; details: LMGO L1, 48 h
[22] = system: Candida parapsilosis; assay: Antifungal activity against Candida parapsilosis ATCC 22019 after 2 days microdilution technique; details: Lodderomyces parapsilosis, ATCC 22019, 48 h

Row | Compound | MIC [1] | MIC [2] | MIC [3] | MIC [4] | MIC [5] | MIC [6] | MIC [7] | MIC [8] | MIC [15] | MIC [16] | MIC [17] | MIC [18] | MIC [19] | MIC [20] | MIC [21] | MIC [22] | other results
1 | OC(Cn1cncn1)(Cn1cncn1)c1ccc(F)cc1F [FLUCONAZOLE] | 16 µg/mL (≈ 52.2 µM) | 64 µg/mL (≈ 209 µM) | > 64 µg/mL | > 64 µg/mL | 32 µg/mL (≈ 104 µM) | 4 µg/mL (≈ 13.1 µM) | 8 µg/mL (≈ 26.1 µM) | 4 µg/mL (≈ 13.1 µM) | 16 µg/mL (≈ 52.2 µM) | 4 µg/mL (≈ 13.1 µM) |  |  |  |  |  |  | MIC [9]: > 64 µg/mL; MIC [10]: 1 µg/mL (≈ 3.27 µM); MIC [11]: > 64 µg/mL; MIC [12]: 4 µg/mL (≈ 13.1 µM); MIC [13]: 8 µg/mL (≈ 26.1 µM); MIC [14]: > 64 µg/mL
2 | CCC(C)n1ncn(-c2ccc(N3CCN(c4ccc(OCC5COC(Cn6cncn6)(c6ccc(Cl)cc6Cl)O5)cc4)CC3)cc2)c1=O (centres undefined) [ITRACONAZOLE] | 0.25 µg/mL (≈ 0.354 µM) | 0.975 µg/mL (≈ 1.38 µM) | 16 µg/mL (≈ 22.7 µM) | 16 µg/mL (≈ 22.7 µM) | 0.5 µg/mL (≈ 0.709 µM) | 0.125 µg/mL (≈ 0.177 µM) | 0.125 µg/mL (≈ 0.177 µM) | 0.5 µg/mL (≈ 0.709 µM) | 0.25 µg/mL (≈ 0.354 µM) | 0.25 µg/mL (≈ 0.354 µM) | 16 µg/mL (≈ 22.7 µM) | 0.5 µg/mL (≈ 0.709 µM) | > 16 µg/mL | 0.5 µg/mL (≈ 0.709 µM) | 2 µg/mL (≈ 2.83 µM) | 0.25 µg/mL (≈ 0.354 µM) | 
3 | C=CCCCCCCCC[C@@H]1C[C@H](C[C@@H](O)CO)C(=O)O1 [RUBRENOLIDE] | 16 µg/mL (≈ 53.6 µM) | 256 µg/mL (≈ 858 µM) | 128 µg/mL (≈ 429 µM) | 16 µg/mL (≈ 53.6 µM) | 16 µg/mL (≈ 53.6 µM) | 8 µg/mL (≈ 26.8 µM) | 8 µg/mL (≈ 26.8 µM) | 64 µg/mL (≈ 214 µM) | 8 µg/mL (≈ 26.8 µM) | 32 µg/mL (≈ 107 µM) | 64 µg/mL (≈ 214 µM) | 4 µg/mL (≈ 13.4 µM) | 16 µg/mL (≈ 53.6 µM) | 64 µg/mL (≈ 214 µM) | 256 µg/mL (≈ 858 µM) | 32 µg/mL (≈ 107 µM) | 
4 | C#CCCCCCCCC[C@@H]1C[C@H](C[C@@H](O)CO)C(=O)O1 [RUBRYNOLIDE] | 32 µg/mL (≈ 108 µM) | 32 µg/mL (≈ 108 µM) | 64 µg/mL (≈ 216 µM) | 32 µg/mL (≈ 108 µM) | 32 µg/mL (≈ 108 µM) | 32 µg/mL (≈ 108 µM) | 32 µg/mL (≈ 108 µM) | > 256 µg/mL | 32 µg/mL (≈ 108 µM) | 128 µg/mL (≈ 432 µM) | 64 µg/mL (≈ 216 µM) | 32 µg/mL (≈ 108 µM) | 32 µg/mL (≈ 108 µM) | 128 µg/mL (≈ 432 µM) | 128 µg/mL (≈ 432 µM) | 128 µg/mL (≈ 432 µM) | 
